Laboratory results from ChEMBL document CHEMBL1142521 (J Med Chem, 2008).

Experiments:
[1] = Chemical stability in simulated gastric fluid after 60 mins; assay type: physicochemical; settings: read-out: Stability
Method in brief: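 Test material incubated in simulated gastric fluid for 60 min; read-out is the percentage of parent compound remaining.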

[2] = Inhibition of Hedgehog pathway-dependent oxysterol-induced mouse C3 H10T1/2 cell differentiation assessed as alkaline phosphatase production after 72 hrs; assay type: functional, cell-based; settings: C3H 10T1/2, 72 h
Method in brief: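 Murine progenitor C3H10T1/2 cells were induced with oxysterol to differentiate into osteoblasts in culture, and Hh pathway inhibition was taken as the effect on this differentiation. The number of determinations is reported per value.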

[3] = Chemical stability in Bronsted and Lewis acid; assay type: physicochemical
[4] = Elimination half life in CD1 mouse at 5 mg/kg, po by LC-MS/MS analysis; assay type: ADME, organism-based; set-up: dose 5 mg/kg, route oral; settings: in vivo, read-out: beta t1/2 (converted)
Method in brief: (§1)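 Hydrochloride salt was dissolved in sterile water for injection containing 30% (w/w) 2-hydroxypropyl-β-cyclodextrin and given to CD-1 mice intravenously and orally. Plasma was sampled at selected time points, proteins were precipitated, and drug levels were quantified by LC-MS/MS.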

[5] = Oral bioavailability in CD1 mouse at 5 mg/kg by LC-MS/MS analysis; assay type: ADME, organism-based; settings: in vivo; method in brief: as §1
Mus musculus = assay: Volume of distribution in CD1 mouse at 5 mg/kg, po by LC-MS/MS analysis; assay type: ADME, organism-based; set-up: dose 5 mg/kg, route oral; settings: in vivo; method in brief: as §1

SMILES | EC50 [2] | further results
CC1=C2C[C@H]3[C@@H](CCC4=CC(=O)CC[C@@]43C)[C@@H]2CC[C@@]2(C1)O[C@@H]1C[C@H](C)CN[C@H]1[C@H]2C | 200 nM | remaining at 1 h [1]: 98%
CC1=C2C[C@H]3[C@@H](CC=C4C[C@@H](O)CC[C@@]43C)[C@@H]2CC[C@@]2(C1)O[C@@H]1C[C@H](C)CN[C@H]1[C@H]2C | > 2500 nM | 
C[C@@H]1CN[C@H]2[C@@H](C)[C@@]3(CC[C@H]4[C@@H]5CC=C6C[C@@H](O)CC[C@]6(C)[C@H]5C[C@@]45C[C@]53C)O[C@@H]2C1 [CYCLOPROPYL CYCLOPAMINE] | > 2000 nM | Stability [3]: Stable
CC1=C2C[C@H]3[C@@H](CCC4=CC(=O)CC[C@@]43C)[C@@H]2CC[C@@]2(C1)O[C@@H]1C[C@H](C)CN(Cc3ccccc3)[C@H]1[C@H]2C | > 2000 nM | 
CC1=C2C[C@H]3[C@@H](CCC4=CC(=O)CC[C@@]43C)[C@@H]2CC[C@@]2(C1)O[C@@H]1C[C@H](C)CN(O)[C@H]1[C@H]2C | 800 nM | 
C[C@H]1C[C@H]2O[C@]3(CC[C@H]4[C@@H]5CC=C6C[C@@H](O)CC[C@]6(C)[C@H]5C[C@@]45C[C@]53C)[C@H](C)[C@@H]2N(C(=O)OCC2c3ccccc3-c3ccccc32)C1 |  | Stability [3]: Stable
CC1=C2C[C@H]3[C@@H](CCC4=CC(=O)CC[C@@]43C)[C@@H]2CC[C@@]2(C1)O[C@@H]1C[C@H](C)CN[C@H]1[C@H]2C.Cl |  | half-life [4]: 3.2 h; bioavailability [5]: 80%; Vd (Mus musculus): 18 L/kg
CC1=C2C[C@H]3[C@@H](CCC4=CC(=O)CC[C@@]43C)[C@@H]2CC[C@@]2(C1)O[C@@H]1C[C@H](C)CN(CCNC(=O)CCCCCNC(=O)CCc3ccccc3)[C@H]1[C@H]2C | 10 nM | 
CC(=O)N1C[C@@H](C)C[C@H]2O[C@]3(CC[C@@H]4C(=C(C)C3)C[C@H]3[C@H]4CCC4=CC(=O)CC[C@@]43C)[C@H](C)[C@@H]21 | 120 nM | 
COCCOCCN1C[C@@H](C)C[C@H]2O[C@]3(CC[C@@H]4C(=C(C)C3)C[C@H]3[C@H]4CCC4=CC(=O)CC[C@@]43C)[C@H](C)[C@@H]21 | 400 nM | 
CC1=C2C[C@H]3[C@@H](CCC4=CC(=O)CC[C@@]43C)[C@@H]2CC[C@@]2(C1)O[C@@H]1C[C@H](C)CN(CCNC(=O)CCc3ccccc3)[C@H]1[C@H]2C | 20 nM | 
CC1=C2C[C@H]3[C@@H](CCC4=CC(=O)CC[C@@]43C)[C@@H]2CC[C@@]2(C1)O[C@@H]1C[C@H](C)CN(CCOCCO)[C@H]1[C@H]2C | > 1000 nM | 
CC1=C2C[C@H]3[C@@H](CCC4=CC(=O)CC[C@@]43C)[C@@H]2CC[C@@]2(C1)O[C@@H]1C[C@H](C)CN(CCCl)[C@H]1[C@H]2C | > 2500 nM | 
CC1=C2C[C@H]3[C@@H](CCC4=CC(=O)CC[C@@]43C)[C@@H]2CC[C@@]2(C1)O[C@@H]1C[C@H](C)CN(C)[C@H]1[C@H]2C | 400 nM | 
CC1=C2C[C@H]3[C@@H](CC=C4C[C@@H](O)CC[C@@]43C)[C@@H]2CC[C@]12O[C@@H]1C[C@H](C)CN[C@H]1[C@H]2C [CYCLOPAMINE] | 170 nM | remaining at 1 h [1]: 60%
